Measurements taken from ChEMBL document CHEMBL1157638, “Fluorescent epigenetic small molecule induces expression of the tumor suppressor ras-association domain family 1A and inhibits human prostate xenograft” (J Med Chem, 2010).
The source made the active and inactive calls. The rule behind the calls is not given here.

Experiments:
DU-145 [1] = test: Growth inhibition of human DU145 cells assessed as cell growth at 10 nM relative to untreated control; assay type: functional; conditions: read-out: Activity
Outline: (§1)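 Run externally at the National Cancer Institute as a 59-cell-line panel screen, with concentrations up to 100 μM. Growth was scored relative to control, where negative growth or total cell kill was possible. Data are in the Supporting Information.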

HL-60(TB) = test: Growth inhibition of human HL-60(TB) cells assessed as cell growth at 100 nM relative to untreated control; assay type: functional; conditions: read-out: Activity
K562 [2] = test: Growth inhibition of human K562 cells assessed as cell growth at 100 nM relative to untreated control; assay type: functional; conditions: read-out: Activity
SF-539 [3] = test: Growth inhibition of human SF539 cells assessed as cell growth at 100 nM relative to untreated control; assay type: functional; conditions: read-out: Activity
SK-OV-3 = test: Growth inhibition of human SKOV3 cells assessed as cell growth at 100 nM relative to untreated control; assay type: functional; conditions: read-out: Activity
HOP-92 [4] = test: Growth inhibition of human HOP92 cells assessed as cell growth at 1 uM relative to untreated control; assay type: functional; conditions: read-out: Activity; outline: as §1
NCI-H23 = test: Growth inhibition of human NCI-H23 cells assessed as cell growth at 1 uM relative to untreated control; assay type: functional; conditions: read-out: Activity
NCI-H522 = test: Growth inhibition of human NCI-H522 cells assessed as cell growth at 1 uM relative to untreated control; assay type: functional; conditions: read-out: Activity
HCT-116 [5] = test: Growth inhibition of human HCT116 cells assessed as cell growth at 1 nM relative to untreated control; assay type: functional; conditions: read-out: Activity; outline: as §1
SW-620 [6] = test: Growth inhibition of human SW620 cells assessed as cell growth at 1 nM relative to untreated control; assay type: functional; conditions: read-out: Activity
LOX IMVI = test: Growth inhibition of human LOXIMVI cells assessed as cell growth at 1 nM relative to untreated control; assay type: functional; conditions: read-out: Activity
SK-MEL-28 [7] = test: Growth inhibition of human SK-MEL-28 cells assessed as cell growth at 1 nM relative to untreated control; assay type: functional; conditions: read-out: Activity
SK-MEL-5 [8] = test: Growth inhibition of human SK-MEL-5 cells assessed as cell growth at 1 nM relative to untreated control; assay type: functional; conditions: read-out: Activity
SK-MEL-5 [9] = test: Growth inhibition of human SK-MEL-5 cells assessed as cell growth at 1 uM relative to untreated control; assay type: functional; conditions: read-out: Activity
DU-145 [10] = test: Growth inhibition of human DU145 cells assessed as cell growth at 1 nM relative to untreated control; assay type: functional; conditions: read-out: Activity; outline: as §1
[11] = Growth inhibition of human Hs 578T cells assessed as cell growth at 1 nM relative to untreated control; assay type: functional; conditions: read-out: Activity
A498 = test: Growth inhibition of human A498 cells assessed as cell growth at 1 uM relative to untreated control; assay type: functional; conditions: read-out: Activity
DU-145 [12] = test: Growth inhibition of human DU145 cells assessed as cell growth at 1 uM relative to untreated control; assay type: functional; conditions: read-out: Activity; outline: as §1
MDA-MB-231 = test: Growth inhibition of human MDA-MB-231 cells assessed as cell growth at 1 uM relative to untreated control; assay type: functional; conditions: read-out: Activity
BT-549 = test: Growth inhibition of human BT549 cells assessed as cell growth at 1 uM relative to untreated control; assay type: functional; conditions: read-out: Activity
NCI-H322M = test: Growth inhibition of human NCI-H322M cells assessed as cell growth at 10 uM relative to untreated control; assay type: functional; conditions: read-out: Activity
HCC 2998 [13] = test: Growth inhibition of human HCC2998 cells assessed as cell growth at 10 uM relative to untreated control; assay type: functional; conditions: read-out: Activity; outline: as §1
HCT-116 [14] = test: Growth inhibition of human HCT116 cells assessed as cell growth at 10 uM relative to untreated control; assay type: functional; conditions: read-out: Activity; outline: as §1
SW-620 [15] = test: Growth inhibition of human SW620 cells assessed as cell growth at 10 uM relative to untreated control; assay type: functional; conditions: read-out: Activity
SF-295 [16] = test: Growth inhibition of human SF295 cells assessed as cell growth at 10 uM relative to untreated control; assay type: functional; conditions: read-out: Activity
SF-539 [17] = test: Growth inhibition of human SF539 cells assessed as cell growth at 10 uM relative to untreated control; assay type: functional; conditions: read-out: Activity
U-251 = test: Growth inhibition of human U251 cells assessed as cell growth at 10 uM relative to untreated control; assay type: functional; conditions: read-out: Activity
ACHN [18] = test: Growth inhibition of human ACHN cells assessed as cell growth at 10 uM relative to untreated control; assay type: functional; conditions: read-out: Activity
K562 [19] = test: Growth inhibition of human K562 cells; assay type: functional
HCC 2998 [20] = test: Growth inhibition of human HCC2998 cells; assay type: functional; conditions: read-out: LC50 (the source's name); outline: as §1
HT-29 = test: Growth inhibition of human HT-29 cells; assay type: functional
Malme-3M = test: Growth inhibition of human MALME-3M cells; assay type: functional
UACC-62 = test: Growth inhibition of human UACC62 cells; assay type: functional
[21] = target: DNA (cytosine-5)-methyltransferase 1 (Homo sapiens) (UniProt P26358); test: Inhibition of DNA methyltransferase activity in human PC3 cells at 2 uM after 3 days; assay type: cell-based; conditions: PC-3
Chain of DNA (cytosine-5)-methyltransferase 1 (Homo sapiens) (P26358 whole entry): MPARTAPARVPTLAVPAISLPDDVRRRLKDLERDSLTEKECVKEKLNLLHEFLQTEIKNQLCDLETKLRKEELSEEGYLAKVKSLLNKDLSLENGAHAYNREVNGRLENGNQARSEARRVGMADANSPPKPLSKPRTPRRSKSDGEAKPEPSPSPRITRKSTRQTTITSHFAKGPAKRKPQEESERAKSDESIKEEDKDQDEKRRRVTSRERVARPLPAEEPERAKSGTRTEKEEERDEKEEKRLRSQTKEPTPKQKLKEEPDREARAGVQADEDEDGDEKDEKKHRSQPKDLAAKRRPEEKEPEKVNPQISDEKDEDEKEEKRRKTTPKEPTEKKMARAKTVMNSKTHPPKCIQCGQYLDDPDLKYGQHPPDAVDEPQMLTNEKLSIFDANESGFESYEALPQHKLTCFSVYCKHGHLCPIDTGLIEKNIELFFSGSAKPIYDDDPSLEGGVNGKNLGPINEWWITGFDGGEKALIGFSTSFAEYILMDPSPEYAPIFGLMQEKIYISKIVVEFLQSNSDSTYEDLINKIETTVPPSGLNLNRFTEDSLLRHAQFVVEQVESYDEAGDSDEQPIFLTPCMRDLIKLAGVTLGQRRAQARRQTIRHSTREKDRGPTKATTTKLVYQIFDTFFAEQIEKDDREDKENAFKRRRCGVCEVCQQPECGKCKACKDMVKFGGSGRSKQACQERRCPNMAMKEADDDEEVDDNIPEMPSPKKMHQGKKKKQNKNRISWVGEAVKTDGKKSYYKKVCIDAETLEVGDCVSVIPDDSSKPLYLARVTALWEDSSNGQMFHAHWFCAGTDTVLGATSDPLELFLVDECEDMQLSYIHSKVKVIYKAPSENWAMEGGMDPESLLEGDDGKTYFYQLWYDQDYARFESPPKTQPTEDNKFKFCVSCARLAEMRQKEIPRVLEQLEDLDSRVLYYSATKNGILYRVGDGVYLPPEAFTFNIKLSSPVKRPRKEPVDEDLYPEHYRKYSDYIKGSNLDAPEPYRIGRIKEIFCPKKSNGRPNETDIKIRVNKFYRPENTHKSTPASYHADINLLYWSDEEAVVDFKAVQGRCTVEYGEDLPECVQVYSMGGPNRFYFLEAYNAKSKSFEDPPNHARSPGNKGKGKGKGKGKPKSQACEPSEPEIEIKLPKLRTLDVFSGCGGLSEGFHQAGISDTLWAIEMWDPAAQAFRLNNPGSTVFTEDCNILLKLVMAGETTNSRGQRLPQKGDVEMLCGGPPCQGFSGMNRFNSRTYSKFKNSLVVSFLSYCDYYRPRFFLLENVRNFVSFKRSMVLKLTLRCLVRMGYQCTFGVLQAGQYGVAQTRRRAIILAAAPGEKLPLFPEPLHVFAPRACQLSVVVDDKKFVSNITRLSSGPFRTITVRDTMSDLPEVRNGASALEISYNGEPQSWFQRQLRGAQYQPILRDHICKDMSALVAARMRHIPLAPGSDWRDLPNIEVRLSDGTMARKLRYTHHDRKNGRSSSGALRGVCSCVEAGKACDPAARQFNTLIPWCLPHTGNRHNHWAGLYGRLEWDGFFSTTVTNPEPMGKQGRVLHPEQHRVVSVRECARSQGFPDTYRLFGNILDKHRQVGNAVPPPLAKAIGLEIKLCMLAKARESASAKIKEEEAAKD
Outline: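 PC-3 cells in complete growth medium treated 3 days with compound, then harvested. Nuclear extracts prepared by kit protocol, and DNMT activity measured with a commercial DNMT activity kit against untreated cells. Mean of three independent experiments ± SEM.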

[22] = target: DNA (cytosine-5)-methyltransferase 3B (Homo sapiens) (UniProt Q9UBC3); test: Binding affinity to DNMT3b in human PC3 cells cytoplasm at 5 uM after 6 hrs by antibody staining; assay type: cell-based; conditions: PC-3
Outline: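 PC-3 cells were plated overnight on fibronectin/[…]-coated slides and treated with 5 μM compound or DMSO for 1-6 h. Cells were PBS-washed, fixed in 4% formaldehyde, and stained with propidium iodide (nuclei) and anti-DNMT3a or anti-DNMT3b antibody. The compound was excited at 725 nm by multiphoton laser and imaged through a 500-550 nm filter by confocal microscopy.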

CCRF-CEM = test: Growth inhibition of human CCRF-CEM cells assessed as cell growth at 1 nM relative to untreated control; assay type: functional; conditions: read-out: Activity
K562 [23] = test: Growth inhibition of human K562 cells assessed as cell growth at 1 nM relative to untreated control; assay type: functional; conditions: read-out: Activity
EKVX = test: Growth inhibition of human EKVX cells assessed as cell growth at 1 nM relative to untreated control; assay type: functional; conditions: read-out: Activity; outline: as §1
HOP-92 [24] = test: Growth inhibition of human HOP92 cells assessed as cell growth at 1 nM relative to untreated control; assay type: functional; conditions: read-out: Activity; outline: as §1
MCF7 = test: Growth inhibition of human MCF7 cells; assay type: functional
SF-295 [25] = test: Growth inhibition of human SF295 cells assessed as cell growth at 10 nM relative to untreated control; assay type: functional; conditions: read-out: Activity
SK-MEL-28 [26] = test: Growth inhibition of human SK-MEL-28 cells assessed as cell growth at 10 nM relative to untreated control; assay type: functional; conditions: read-out: Activity
ACHN [27] = test: Growth inhibition of human ACHN cells assessed as cell growth at 10 nM relative to untreated control; assay type: functional; conditions: read-out: Activity
PC-3 = test: Growth inhibition of human PC3 cells assessed as cell growth at 10 nM relative to untreated control; assay type: functional; conditions: read-out: Activity
[28] = read-out: LC50 (the source's name)

Structure (SMILES): COc1ccc2c(c1)[nH]c1c(C)c(OS(=O)(=O)c3cccc4c(N(C)C)cccc34)ccc12
- growth at 0.01 µM (DU-145 [1]): 107%
- growth at 0.1 µM (HL-60(TB)): 69%
- growth at 0.1 µM (K562 [2]): 91%
- growth at 0.1 µM (SF-539 [3]): 87%
- growth at 0.1 µM (SK-OV-3): 99%
- growth at 1 µM (HOP-92 [4]): 49%
- growth at 1 µM (NCI-H23): 30%
- growth at 1 µM (NCI-H522): 50%
- growth at 0.001 µM (HCT-116 [5]): 100%
- growth at 0.001 µM (SW-620 [6]): 103%
- growth at 0.001 µM (LOX IMVI): 95%
- growth at 0.001 µM (SK-MEL-28 [7]): 99%
- growth at 0.001 µM (SK-MEL-5 [8]): 100%
- growth at 1 µM (SK-MEL-5 [9]): -3%
- growth at 0.001 µM (DU-145 [10]): 113%
- growth at 0.001 µM [11]: 105%
- growth at 1 µM (A498): 15%
- growth at 1 µM (DU-145 [12]): 7%
- growth at 1 µM (MDA-MB-231): 49%
- growth at 1 µM (BT-549): 37%
- growth at 10 µM (NCI-H322M): 34%
- growth at 10 µM (HCC 2998 [13]): -5%
- growth at 10 µM (HCT-116 [14]): 5%
- growth at 10 µM (SW-620 [15]): 9%
- growth at 10 µM (SF-295 [16]): 1%
- growth at 10 µM (SF-539 [17]): -32%
- growth at 10 µM (U-251): 14%
- growth at 10 µM (ACHN [18]): 21%
- GI50 (K562 [19]): 3.01 µM
- TGI (K562 [19]): > 100 µM
- CC50 (K562 [19]; [28]): > 100 µM
- CC50 (HCC 2998 [20]): > 100 µM
- GI50 (HT-29): 3.71 µM
- TGI (HT-29): > 100 µM
- CC50 (HT-29; [28]): > 100 µM
- GI50 (Malme-3M): 3.62 µM
- TGI (Malme-3M): > 100 µM
- CC50 (Malme-3M; [28]): > 100 µM
- GI50 (UACC-62): 3.39 µM
- TGI (UACC-62): > 100 µM
- CC50 (UACC-62; [28]): > 100 µM
- Activity [21]: Active
- Activity [22]: Active
- growth at 0.001 µM (CCRF-CEM): 99%
- growth at 0.001 µM (K562 [23]): 103%
- growth at 0.001 µM (EKVX): 99%
- growth at 0.001 µM (HOP-92 [24]): 101%
- GI50 (MCF7): 2.71 µM
- TGI (MCF7): > 100 µM
- CC50 (MCF7; [28]): > 100 µM
- growth at 0.01 µM (SF-295 [25]): 93%
- growth at 0.01 µM (SK-MEL-28 [26]): 87%
- growth at 0.01 µM (ACHN [27]): 102%
- growth at 0.01 µM (PC-3): 100%
